High-throughput results from PubChem.
IEC-6 tox = kills IEC-6 intestinal cells in KLF5 counter-screen. IEC-6 cytotoxicity, luminescence viability. inhibition, % at 5 µM. actives 0.78% (n = 290,000). AID 1825; in the data active means inhibition above about 22%;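 further: 0% = plate median of test compound wells and 100% = cytotoxic reference compound wells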
bCat nuc transl = modulators of beta-catenin nuclear translocation | HeLa beta-catenin nuclear translocation, immunofluorescence imaging | nuclear translocation activity, % at 5 µM | actives 0.3% (n = 190,000);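 active means nuclear translocation activity above 50% at 5 µM, with a well cell count of 50 or more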;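 further: per-cell ratio of nuclear to cytoplasmic median beta-catenin stain intensity; plate controls were DMSO negative control for no effect and GSK-3 inhibitor IX positive control for full effect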
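Test system: HeLa cells, endogenous beta-catenin; Compound: single 5 µM dose plus 0.02–20 µM confirmation series; Times: compound exposure 24 h at 37°C; Signal: fluorescence imaging of beta-catenin antibody stain plus DAPI; Read-out: % activation, nuclear-to-cytoplasmic median beta-catenin signal ratio per cell.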
BaF3 tox = parental Ba/F3 viability inhibition as JAK2V617F counter-screen. inhibition, % at 5.6 µM. actives 1.1% (n = 220,000). AID 1486. CellTiter-Glo ATP luminescence;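 active means inhibition above a per-campaign cutoff, the mean inhibition of all tested compounds plus 3 SD, cut at about 27% in these data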;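 further: 0% = DMSO wells and 100% = JAK Inhibitor I control wells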
MT stabilizer = stabilizes microtubules in HeLa cells | HeLa tubulin immunostaining HCS, 24 h; share of cells brighter than vehicle mean+2SD | % tubulin-high responders, % at 10 µM | AID 2205 | actives 0.83% (n = 200,000);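 active means plate Z-score above 3 for both tubulin-high and condensed-nucleus cell shares, with cell loss under 80%, at 10 µM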;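 further: anti alpha tubulin signal scored within the nucleus-defined area of each cell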
Ba/F3 V617F tox = reduce viability of Ba/F3 cells dependent on JAK2V617F; inhibition, % at 5.6 µM; actives 1.1% (n = 220,000); Ba/F3 EpoR-JAK2V617F viability, ATP luminescence;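 active means inhibition above the campaign mean plus 3 SD over all tested compounds, cut at about 24% in these data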;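 further: cytokine-independent growth of Ba/F3 cells driven by EpoR plus mutant JAK2; 0% = DMSO-treated cells and 100% = JAK inhibitor I control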
APP 5UTR inh = APP translation inhibition; SH-SY5Y APP 5'UTR-luciferase reporter, luminescence; inhibition, % at 2 µM; actives 0.82% (n = 190,000); AID 1285;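 active means inhibition above a set limit, derived from the sample mean plus 3 SD, cut at about 45% in these data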
Numbers without * were called inactive; · = no result given. In the library only some 2.2% were active in any assay of this set; here they are far more common.

SMILES | IEC-6 tox | bCat nuc transl | BaF3 tox | MT stabilizer | Ba/F3 V617F tox | APP 5UTR inh
COc1ccc(COc2cc(-c3cccc(OC)c3)nc3ccc(NC(C)=O)cc23)cc1 | 9.7 | · | 6.7 | 3.2 | 3.8 | 0.1
CC(C)c1nnc(NC(=O)c2nc(S(=O)(=O)Cc3ccccc3F)ncc2Cl)s1 | 18.2 | · | · | · | · | ·
Fc1ccc2[nH]c3c(N4CCc5ccccc5C4)ncnc3c2c1 | 12.4 | 3.4 | 55.1* | · | 43.7* | ·
CCOc1ccc(-c2nnn(CC(=O)c3cc(OC)ccc3OC)n2)cc1 | 2.3 | 0.9 | 0.0 | 50.2* | 0.3 | -4.4
CC(C)(C)NC(=O)C(c1ccncc1)N(C(=O)Cn1nnc(-c2ccc(F)cc2)n1)c1ccc(F)cc1 (stereo not given) | 3.2 | -0.5 | 81.3* | 3.0 | 3.1 | -22.2
O=C(NCC1CC1)Nc1cccs1 | -6.6 | 0.5 | 3.5 | · | 4.1 | ·
Cn1cc(C(C[N+](=O)[O-])c2ccccc2)c2ccccc21 (stereo not given) | 18.3 | · | · | · | · | ·
OC(COc1ccccc1)CN1CCN(CC(O)COc2ccccc2)CC1 (stereo not given) | -1.9 | -1.5 | 7.3 | 4.6 | 4.3 | -4.2
CCC(C)[C@H](NC(=O)NC(C)C)C(=O)O (stereo not given in full) | 1.4 | 0.1 | 91.8* | 2.5 | 2.6 | 1.1
Cc1ccc(C)c2nc3sc(C(=O)N4CCOCC4)c(N)c3cc12 | -3.2 | 42.9 | 4.8 | 28.1* | -0.2 | -64.0
COc1ccccc1N1CCN(Cc2ccc(O)c3ncccc23)CC1 | 0.6 | 2.1 | 36.9* | 2.6 | 42.2* | 90.3*
COc1cccc(Nc2nc(-c3ccc4c(c3)OCCO4)cs2)c1 | 2.3 | 5.4 | 1.4 | 33.5* | -2.5 | -161.8
C#CCOCCOCCOCCNc1nc(N2CCN(C(=O)[C@H]([C@@H](C)O)n3cc(CCCCN)nn3)CC2)nc(N2CCN(C(=O)[C@H](Cc3ccc(O)cc3)n3cc(CCO)nn3)CC2)n1 | -0.3 | · | 62.9* | 5.2 | -3.6 | 9.2
CC1(C)CC(=O)c2sc(NC(=O)C(C)(C)C)nc2C1 | 0.5 | 0.3 | 0.5 | 1.0 | -3.7 | -29.1
O=C(CSc1nc(-c2ccco2)cc(C(F)(F)F)n1)Nc1ccc2c(c1)OCO2 | -3.3 | 2.7 | -0.2 | 28.7* | -3.3 | -28.4
Cc1ccc(NC(=O)CSc2nnc(-c3cccs3)o2)cc1S(=O)(=O)N(C)C | -5.5 | 0.2 | 5.1 | 3.1 | -3.0 | -51.9
CCN1C(=C(C#N)C#N)C=Cc2cc(C)ccc21 | 11.8 | -0.3 | 3.4 | 4.2 | 0.5 | -10.9
Cc1cc(=O)oc2c(C)c(OC(C)C(=O)N3CC[C@@]4(O)CCCC[C@H]4C3)ccc12 (stereo not given in full) | 3.9 | · | · | · | · | ·
CCCCOc1ccc(CSC(CC(=O)O)C(=O)O)cc1 (stereo not given) | -4.7 | -2.9 | -0.8 | 1.8 | -0.8 | 1.2
COc1ccccc1CNC(=O)CN1CCN(c2ccc(C(C)=O)cc2)CC1 | -3.9 | · | · | · | · | ·
COc1cc2c(cc1OC)CN(C(=S)Nc1ccccc1)CC2 | -3.1 | · | 33.1* | 3.5 | 4.2 | -7.4
C[n+]1c2n(c3ccccc31)N=C(c1cc(C(C)(C)C)c(O)c(C(C)(C)C)c1)CS2 | 17.7 | 0.7 | 78.7* | 5.3 | 98.6* | 29.9
Cc1[nH]nc2c1C(c1ccccn1)N(c1ccc(Br)cc1)C2=O (stereo not given) | -0.9 | -4.5 | 95.5* | 1.6 | -1.7 | 3.3
O=[N+]([O-])c1ccc(N/N=C/c2ccc[nH]2)cc1 | 5.7 | 0.9 | 33.1* | 2.3 | 60.2* | 65.0*
O=C(CCc1ccccc1)NC(c1cccs1)c1cc(Cl)c2cccnc2c1O (stereo not given) | -4.3 | -0.5 | 1.2 | 10.3* | -1.2 | 68.1*
SMILES | IEC-6 tox | bCat nuc transl | BaF3 tox | MT stabilizer | Ba/F3 V617F tox | APP 5UTR inh
CCCCC(=O)NC(c1ccco1)c1cc(Cl)c2cccnc2c1O (stereo not given) | -3.8 | 2.4 | 6.7 | 1.8 | 2.8 | 45.7*
COc1ccc([N+](=O)[O-])cc1N(CC(=O)NCCSc1ccc(C)cc1)S(C)(=O)=O | -2.0 | 0.2 | -2.9 | 3.5 | 2.9 | 4.2
Cc1ccc(S(=O)(=O)ON2C(=O)c3ccccc3C2=O)c(C)c1 | -0.4 | 1.1 | 2.1 | 4.6 | -0.4 | 55.9*
CCCCN(CC)S(=O)(=O)c1ccc(C(=O)Nc2nnc(CSC)o2)cc1 | 46.1* | -0.3 | 42.1* | 4.0 | -0.9 | -11.9
Cn1c(SCC(=O)NC2CCCC2)nnc1-c1ccco1 | 1.3 | · | · | · | · | ·
CC1(/[N+]([O-])=C\c2ccccc2F)CCCCC1=O (stereo not given) | 7.7 | -1.7 | 0.7 | · | -2.4 | ·
O=c1[nH]nc(SCCS(=O)(=O)c2ccc(F)cc2)n1-c1ccc2c(c1)OCCO2 | -13.3 | 0.7 | 2.9 | · | -5.3 | ·
Cc1onc(-c2ccccc2Cl)c1C(=O)N1CCN(c2cccc(Cl)c2)CC1 | · | · | · | 20.2* | · | -8.2
Nc1ccc2oc(-c3cccc4ccccc34)nc2c1 | 10.2 | -1.2 | 6.1 | 10.5 | 0.3 | 48.7*
Cc1ccc(CNC(=O)C2CCC(=O)N(CCc3ccc(Cl)cc3)C2)cc1 (stereo not given) | 6.1 | · | · | · | · | ·
COc1cc(C(=O)N2CCN(c3ccc(C)cc3C)CC2)cc(OC)c1OC | 42.5* | 27.3 | 44.1* | 27.3* | 36.8* | 76.1*
Cc1ccc(-n2c(CCC(=O)O)ccc2-c2cccs2)cc1C | -2.2 | 0.3 | 55.0* | 2.7 | 0.1 | -18.4
COc1ccc(-c2noc(=O)n2Cc2ccccc2F)cc1 | -1.7 | · | · | · | · | ·
Clc1ccc(-c2cn(-c3ccc(Cl)cc3)c3[n+]2CCCCC3)cc1 | 1.5 | 0.8 | 62.1* | · | 46.3* | ·
COc1ccc(/C=N/NC(=O)c2ccccc2Cl)cc1CSc1nc2ccccc2s1 | 15.7 | 331.7* | 3.0 | 17.0 | -1.6 | 6.3
Cc1cc(N2CCN(c3nc4ccccc4s3)CC2)n2ncnc2n1 | 5.2 | 1.2 | 47.6* | 2.2 | 44.1* | 11.8
COc1ccc(CNC(=O)c2coc(=O)c3ccccc23)c(OC)c1 | -7.6 | -3.7 | 6.6 | 4.8 | 0.1 | 12.3
COc1ccc(C(=O)Nc2ccc3[nH]c(-c4cccc(OC)c4)cc(=O)c3c2)cc1 | 3.5 | 55.7* | 4.9 | 31.9* | -0.4 | 90.9*
CCC1=Nc2cc(C(=O)NCCN3CCOCC3)ccc2Sc2ccccc21 | -0.9 | · | · | · | · | ·
O=C(COc1ccccc1Cl)NCCNC(=O)c1ccco1 | 2.2 | · | · | · | · | ·
CC(=O)c1c(C)[nH]c(C(=O)Nc2ccc(F)cc2F)c1C | 1.2 | · | · | · | · | ·
O=C(Nc1nnc(SCc2ccc(F)cc2)s1)c1cccnc1Cl | -7.1 | 0.2 | 2.3 | 15.3 | -1.8 | 5.8
O=C(CC1NCCNC1=O)Nc1cccc([N+](=O)[O-])c1 (stereo not given) | -0.8 | -2.2 | 4.1 | 2.7 | 1.4 | 17.1
CCCC(=O)N1c2ccccc2C(=C2SC(C(=O)OC)=C(C(=O)OC)S2)C(=S)C1(C)C | 1.2 | -1.4 | 5.7 | 41.7* | 1.0 | 1.4
CCCC(=O)NC(c1ccc(OC)cc1)c1ccc2cccnc2c1O (stereo not given) | 37.9* | -0.2 | 66.1* | 8.7* | 54.1* | 81.6*
Cn1c(C(=O)OCC(=O)NCc2ccco2)cc2sccc21 | -2.7 | 8.8 | 1.8 | 2.5 | 0.2 | -18.7
